Compounds with a hit are over-represented: about 3.9% of the library has one in this group of screens.
tim23-1 inh: growth inhibitors of tim23-1 mutant yeast, primary screen, luminescence, uHTS | S. cerevisiae tim23-1 growth, BacTiter-Glo luminescence, 24 h | inhibition, % at 20 µM | AID 463212, 2010 | 330,000 compounds, 1.3% hits;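 active = growth inhibition of the mutant yeast at or above 50%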;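 note: temperature-sensitive mutant grown at 25 °C; plate controls were DMSO-treated mutant yeast for no effect and medium wells lacking yeast for full effect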
UPR CHOP act: activators of apoptotic CHOP UPR arm, primary screen, cell-based, CHO-CHOP luciferase reporter, luminescence, uHTS | AID 449763, 2010 | UPR activation; percent of tunicamycin response over DMSO baseline | 330,000 compounds, 0.34% hits | activation, % at 10 µM;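 active = at 10 µM dose, activation of 40% or more, normalized to positive control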;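 note: 100% = tunicamycin at 10 µg/mL and 0% = DMSO alone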
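Test system: CHO CHOP reporter cells. Input: 500 CHO-CHOP cells per well. Medium: F12 with 10% FBS. Technique: luciferase luminescence. Measure: percent activation relative to tunicamycin control. Dosing: 10 µM compound, 0.5% DMSO. Timing: 16-18 h cell attachment, then 6 h compound exposure, 37 °C.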
TIM10 inh: growth inhibitors of isogenic TIM10 control yeast, primary screen, counter-screen for tim10-1 yeast inhibitor project, luminescence, uHTS | S. cerevisiae TIM10 strain growth, BacTiter-Glo luminescence, 24 h | inhibition, % at 10 µM | 330,000 compounds, 1.4% hits;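 active = inhibition of 40% or more at the single tested concentration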;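 note: wild-type TIM10 isogenic control strain grown at permissive 25 °C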
UPR XBP1 act: activators of adaptive XBP1 UPR arm, primary screen, cell-based, CHO-XBP1 luciferase reporter, luminescence, uHTS; IRE1-XBP1 UPR activation; percent of tunicamycin response, DMSO as zero; activation, % at 20 µM; 330,000 compounds, 0.33% hits;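 active = versus positive control, 20 µM dose yields 30% or more activation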;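 note: 100% = tunicamycin at 10 µg/mL and 0% = DMSO only wells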
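Material: CHO cell line with stable XBP1 luciferase reporter; schedule: 16-18 h cell attachment at 37 °C, then 6 h compound exposure; signal: glow luminescence from Steady-Glo reagent; medium: serum-containing F12 medium, 10% FBS; benchmarks: tunicamycin 10 µg/mL and vehicle-only wells; read-out: percent activation relative to tunicamycin reference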
tim10-1 inh: growth inhibitors of tim10-1 mutant yeast, primary screen, luminescence, uHTS; S. cerevisiae tim10-1 ts strain growth, BacTiter-Glo, 24 h; inhibition, % at 20 µM; 330,000 compounds, 2.2% hits; AID 463190, 2010;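 active = inhibition of at least 40%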;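 note: mutant grown at 25 °C; 0% = DMSO wells with yeast and 100% = wells holding no yeast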
tim10-1 conf: growth inhibitors of tim10-1 mutant yeast, confirmation, single concentration, luminescence, S. cerevisiae; 7,400 compounds, 56% hits; inhibition, % at 20 µM; S. cerevisiae tim10-1 ts strain growth, BacTiter-Glo, 24 h; shares compounds with tim10-1 inh; AID 463213, 2010;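 active = inhibition of yeast growth at or above a set limit in either of two repeat tests at 20 µM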;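 note: tim10-1 mutant grown at permissive 25 °C to find synthetic lethal compounds; 0% = DMSO yeast wells and 100% = medium wells without yeast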
* marks the source's active call; other numbers are inactive results; / = no result shown; ! = a repeat was not active.

SMILES	tim23-1 inh	UPR CHOP act	TIM10 inh	UPR XBP1 act	tim10-1 inh	tim10-1 conf
NC(=NCCCCCCN=C(N)/N=C(\N)Nc1ccc(Cl)cc1)/N=C(\N)Nc1ccc(Cl)cc1	23	25	-229	-1	66*	41*!
Cc1cc(OCC(=O)NNC(=S)NCC2CCCO2)cc(C)c1Cl (configuration not stated)	22	4	25	3	25	/
Cc1noc(C)c1CC(=O)N1CCCC(C(=O)c2ccc(C(C)(C)C)cc2)C1 (configuration not stated)	16	-1	30	-2	41*	22
CC(Sc1nnc(-c2ccccc2F)n1C)C(=O)NC1CCCCC1 (configuration not stated)	19	-1	4	-3	11	/
COc1ccccc1C(=O)Nc1cccc2c1CCCC2	14	2	7	4	14	/
Cc1ccc2sc(NC(=O)C3CC3)nc2c1C	42	7	31	1	46*	3
COc1ccc(OC)c(S(=O)(=O)N2CCN(C(=O)c3cc(C4CC4)nn3-c3ccccc3)CC2)c1	24	-1	18	-1	8	/
CC(C)CNC(=O)[C@@H]1CSC2c3ccccc3C(=O)N21 (some centres not stated)	13	0	3	-2	11	/
Cc1ccc(OCc2ccc(Br)cc2)c([N+](=O)[O-])n1	45	4	21	1	25	/
CCC(=O)c1ccc(OCC(=O)OCC(=O)N2c3ccccc3CC2C)cc1 (configuration not stated)	40	-1	-2	2	41*	35*
Cc1cc(C(=O)CSc2nnc(-c3ccc(Cl)cc3)n2CC2CCCO2)c(C)n1C (configuration not stated)	33	-2	14	1	50*	35*
Cc1csc(NC(=O)c2nc(-c3ccccc3)n(-c3ccccc3)n2)n1	48	6	23	-2	51*	41*
COc1ccccc1CNC(=S)Nc1ccc(F)cc1	33	-1	16	0	48*	1
Cc1cc(NC(=O)c2cc3n(n2)C(C(F)(F)F)CC(c2ccc(Cl)c(Cl)c2)N3)no1 (configuration not stated)	10	-2	-1	13	10	/
Cc1nn(-c2ccc(F)cc2)c(Cl)c1/C=C1\C(=O)Nc2ccccc21	20	1	35	2	54*	41*
Cc1cc(C(=O)CSc2nnc(-c3cccs3)o2)c(C)n1-c1ccccc1	28	-8	27	-5	48*	34*
CCOc1ccc(NC(=S)N=Nc2c(O)[nH]c3ccccc23)cc1	23	6	16	1	18	/
O=c1c2ccccc2sc2ccc(C#CC3(O)CCCCC3)cc12	44	-10	28	-8	41*	35*
CCN1C(=O)[C@H]2[C@@H](c3ccc(Cl)cc3)N3C(=O)CN(CCOC)C(=O)[C@@]3(C)[C@H]2C1=O	6	3	-9	-3	13	/
Cc1ccc(/C=C2/Sc3ccccc3N(CC(=O)NCC3CCCO3)C2=O)cc1 (configuration not stated)	15	1	14	-1	31	/
C[C@H]1[C@H](NC(=O)C(=NOC(C)(C)C(=O)O)c2csc(N)n2)C(=O)N1S(=O)(=O)O	5	-1	16	-8	6	/
O=C(NCc1ccccc1F)C1CCCN1S(=O)(=O)c1ccc(Cl)cc1 (configuration not stated)	5	-2	-9	-3	12	/
COC(CN(C(=O)CCl)C(C(=O)NC1CCCCC1)c1ccccc1C)OC (configuration not stated)	36	1	39	-1	43*	32*
O=C(Nc1cccnc1)c1cc(F)c(F)cc1Cl	3	-1	-9	-4	8	/
Fc1ccc(F)c(NC(=S)NCCc2ccccc2)c1	28	2	35	0	46*	28
SMILES	tim23-1 inh	UPR CHOP act	TIM10 inh	UPR XBP1 act	tim10-1 inh	tim10-1 conf
CC(=O)N1CCc2cc(S(=O)(=O)N3CCc4ccccc43)ccc21	14	-1	8	-4	23	/
NNC(=O)c1[nH]c2ccccc2c1-c1ccccc1	50	0	25	-3	42*	35*
CCN(CC1COc2ccccc2O1)C(=S)Nc1ccc(F)cc1 (configuration not stated)	47	1	32	0	45*	30
CN(C)c1nc(NCc2ccccc2)nc(N/N=C/c2ccc3c(c2)OCO3)n1	39	1	13	1	41*	25
O=[N+]([O-])c1ccccc1Nc1c2ccccc2nc2ccccc12	1	-1	5	1	-6	/
CC(C)CNC(=S)Nc1ccc(Oc2ccccc2)cc1	45	0	36	-1	43*	24
CCc1nc(N2CCCCC2)c2oc3ccccc3c2n1	49	0	13	-1	41*	8
Cc1cccc(NC(=O)C2CC3CCC2C3)c1C (configuration not stated)	-13	0	-14	-4	4	/
O=C(CN1CCN(c2ccccc2O)CC1)NNC(=O)c1ccc(Cl)cc1	5	-1	-4	-1	-10	/
Nc1nc(-c2ccccc2)c(N=Nc2ccccc2Cl)s1	26	-2	38	0	55*	27
CN(C)CCCN(C(=O)c1ccc(C(=O)c2ccccc2)cc1)c1nc2ccc(F)cc2s1	16	3	35	3	49*	4
COC(=O)c1cc(S(=O)(=O)N2CCN(c3cccc(C)c3C)CC2)c[nH]1	26	2	31	-1	51*	30*
CCOC(=O)c1c(C=O)c(C)n(Cc2ccccc2)c1C	23	0	26	0	28	/
CC(OC(=O)C1CC(=O)N(Cc2ccco2)C1)C(=O)Nc1ccccc1[N+](=O)[O-] (configuration not stated)	-8	0	1	-1	-7	/
C[C@]12c3[nH]c4ccccc4c3CCN1C(=O)C(CC(=O)NCCN1CCOCC1)C[C@@H]2C(=O)N1CCOCC1 (some centres not stated)	-1	-1	-3	-1	-5	/
COc1ccc(N2CCN(C(=O)COC(=O)CCOc3ccccc3C)CC2)cc1	18	1	27	-7	43*	19
CCOc1ccccc1-c1cc(-c2n[nH]c(=S)n2CC)c2ccccc2n1	13	-2	31	0	15	/
COc1ccc(NS(=O)(=O)c2cccc(C(=O)NNC(=O)c3ccc(=O)[nH]c3)c2)cc1	-7	1	4	1	-12	/

Screening data (PubChem BioAssay)
